Assay results published in ChEMBL document CHEMBL1154607, “Searching for new cures for tuberculosis: design, synthesis, and biological evaluation of 2-methylbenzothiazoles” (J Med Chem, 2009).
In brackets after ≈: the same amount, converted by molar mass.

How the values were obtained:
[1] = system: Mycobacterium tuberculosis; assay: Antimycobacterial activity against Mycobacterium tuberculosis H37Rv after 7 days by microplate alamar blue assay; type: functional; settings: 168 h
How it was run: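 M. tuberculosis H37Rv growth inhibition was read by microplate Alamar blue assay (MABA). The value is reported as the minimum inhibitory concentration (MIC), in μM.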

[2] = system: Plasmodium falciparum; assay: Antimicrobial activity against chloroquine and pyrimethamine-resistant Plasmodium falciparum K1 in erythrocytes; type: functional, organism-based
[3] = Cytotoxicity against african green monkey Vero cells after 72 hrs; type: cell-based; settings: chlorocebus sabaeus, read-out: MIC
How it was run: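 Toxicity was tested in Vero cells, and the value is reported as IC50 in μM.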

[4] = system: Trypanosoma brucei rhodesiense; assay: Antimicrobial activity against Trypanosoma brucei rhodesiense STIB 900 trypomastigote forms; type: functional, organism-based
[5] = system: Trypanosoma cruzi; assay: Antimicrobial activity against Trypanosoma cruzi Tulahuen C2C4 amastigote forms infected in rat L6 cells; type: functional, organism-based
[6] = system: Leishmania donovani; assay: Antimicrobial activity against Leishmania donovani MHOM/ET/67/L82 axenic amastigote forms; type: functional, organism-based

| SMILES | MIC [1] [µM] | IC50 [2] [µM] | MCC at 72 h [3] [µM] | IC50 [4] [µM] | IC50 [5] [µM] | IC50 [6] [µM] |
| --- | --- | --- | --- | --- | --- | --- |
| Cc1nc2cc(OCc3cc(C(=O)N[C@H](C(=O)NNC(=O)c4ccncc4)c4ccccc4)no3)ccc2s1 | 47.5 (≈ 25.8 µg/mL) |  |  |  |  |  |
| COC(=O)[C@@H](NC(=O)c1cc(COc2nc3ccccc3s2)on1)c1ccccc1 | 15.2 (≈ 6.44 µg/mL) | > 5 | > 128 | 88.6 | 26.8 | 4.99 |
| COC(=O)c1ccccc1NC(=O)c1cc(COc2ccc3sc(C)nc3c2)on1 | 30.2 (≈ 12.8 µg/mL) |  | > 128 |  |  |  |
| Cc1nc2cc(OCc3cc(C(=O)N4CCCCC4)no3)ccc2s1 | 120 (≈ 42.7 µg/mL) |  |  |  |  |  |
| COC(=O)[C@H](CCSC)NC(=O)c1cc(COc2ccc3sc(C)nc3c2)on1 | 3.7 (≈ 1.61 µg/mL) |  | > 128 |  |  |  |
| Cc1nc2cc(OCc3cc(C(=O)N[C@H](C(=O)O)c4ccccc4)no3)ccc2s1 | > 128 | > 5 |  | 89.5 | > 90 | 32.3 |
| Cc1nc2cc(OCc3cc(C(=O)N(C)C)no3)ccc2s1 | > 128 |  |  |  |  |  |
| COC(=O)[C@@H](NC(=O)c1cc(COc2cccc3sc(C)nc23)on1)c1ccccc1 | 7.4 (≈ 3.24 µg/mL) | > 5 | > 128 | > 90 | 18.8 | 4.12 |
| Cc1nc2cc(OCc3cc(C(=O)N4CCN(C)CC4)no3)ccc2s1 | > 128 |  | > 128 |  |  |  |
| Cc1nc2cc(OCc3cc(C(=O)O)no3)ccc2s1 | > 128 |  |  |  |  |  |
| CCN(CC)C(=O)c1cc(COc2ccc3sc(C)nc3c2)on1 | > 128 |  |  |  |  |  |
| COC(=O)[C@@H](NC(=O)c1cc(COc2ccccc2)on1)c1ccccc1 | 3.5 (≈ 1.28 µg/mL) | > 5 | > 128 | > 90 | 45.9 | 13.5 |
| COC(=O)[C@@H](NC(=O)c1cc(COc2ccc3sc(-c4cccc(C(F)(F)F)c4)nc3c2)on1)c1ccccc1 | 59.5 (≈ 33.8 µg/mL) |  |  |  |  |  |
| COC(=O)[C@H](Cc1ccccc1)NC(=O)c1cc(COc2ccc3sc(C)nc3c2)on1 | 14.4 (≈ 6.5 µg/mL) |  | > 128 |  |  |  |
| COC(=O)[C@@H](NC(=O)c1nc(COc2ccc3sc(C)nc3c2)cs1)c1ccccc1 | 62.5 (≈ 28.3 µg/mL) | 4.86 |  | 37.5 | 14.5 | 4.44 |
| Cc1nc2cc(OCc3cc(C(=O)N4CCOCC4)no3)ccc2s1 | > 128 |  |  |  |  |  |
| COC(=O)[C@@H](NC(=O)c1cc(COc2ccc3sc(C)nc3c2)on1)c1ccccc1Cl | 15.5 (≈ 7.31 µg/mL) |  | > 128 |  |  |  |
| COC(=O)[C@H](CC(C)C)NC(=O)c1cc(COc2ccc3sc(C)nc3c2)on1 | 3.8 (≈ 1.59 µg/mL) | 4.57 | > 128 | 18.7 | 12.3 | 2.79 |
| COC(=O)[C@@H](NC(=O)c1cc(COc2ccc3sc(C)nc3c2)on1)c1ccccc1 | 1.4 (≈ 0.612 µg/mL) | 3.97 | > 128 | 74.2 | > 90 | 27.5 |

| SMILES | MIC [1] [µM] | IC50 [2] [µM] | MCC at 72 h [3] [µM] | IC50 [4] [µM] | IC50 [5] [µM] | IC50 [6] [µM] |
| --- | --- | --- | --- | --- | --- | --- |
| COC(=O)[C@@H](NC(=O)c1ccc2sc(C)nc2c1)c1ccccc1 | 13 (≈ 4.43 µg/mL) |  | > 128 |  |  |  |
| Cc1nc2cc(OCc3cc(C(=O)N4CCNCC4)no3)ccc2s1 | > 128 |  |  |  |  |  |
| Cc1nc2cc(OCc3cc(C(=O)N[C@H](C(=O)NO)c4ccccc4)no3)ccc2s1 | > 128 | 1.82 |  | 0.415 | 6.2 | 3.25 |
| Cc1nc2cc(OCc3cc(C(=O)N4CCCCO4)no3)ccc2s1 | 7.8 (≈ 2.8 µg/mL) |  |  |  |  |  |
| COC(=O)[C@H](NC(=O)c1cc(COc2ccc3sc(C)nc3c2)on1)c1ccccc1 | 1.9 (≈ 0.831 µg/mL) | 3.33 | > 128 | 89.5 | 37.5 | 22.3 |
| Cc1nc2cc(OCc3cc(C(=O)NCc4ccccc4)no3)ccc2s1 | > 128 | 3.43 |  | 86.9 | > 90 | 8.8 |
| CCOC(=O)c1cc(COc2ccc3sc(C)nc3c2)on1 | > 128 |  |  |  |  |  |
| Cc1nc2cc(OCc3cc(C(=O)NO)no3)ccc2s1 | > 128 | 2.76 |  | 1.85 | 15.9 | 6.06 |
| Cc1nc2cc(OCc3cc(C(=O)N[C@H](CO)c4ccccc4)no3)ccc2s1 | > 128 | 2.56 |  | 31.2 | > 90 | > 90 |
| COC(=O)[C@@H](NC(=O)c1cc(C)on1)c1ccccc1 | 37 (≈ 10.1 µg/mL) | > 5 | > 128 | > 90 | > 90 | 56.3 |
| COC(=O)[C@@H](NC(=O)c1cc(COc2ccc3sc(C)nc3c2)on1)c1ccc(OC)cc1 | 12.2 (≈ 5.7 µg/mL) |  | > 128 |  |  |  |
| COC(=O)[C@@H](NC(=O)c1cc(COc2ccc3sc(C)nc3c2)on1)c1ccc(O)cc1 | 15.4 (≈ 6.98 µg/mL) | 2.5 | > 128 | 88.9 | 26.4 | 4.48 |
| Cc1nc2cc(OCc3cc(C(=O)NNC(=O)c4ccncc4)no3)ccc2s1 | 4.4 (≈ 1.8 µg/mL) | > 5 | > 128 | 38 | > 90 | > 90 |
| COC(=O)[C@@H](NC(=O)c1cc(COc2ccc3sc(C)nc3c2)on1)C(C)C | > 128 |  |  |  |  |  |
| COC(=O)[C@@H](NC(=O)c1cc(CSc2nc3ccccc3s2)on1)c1ccccc1 | 13 (≈ 5.71 µg/mL) | > 5 | > 128 | 88.9 | 16.9 | 6.03 |
| O=C(Cn1ccnc1[N+](=O)[O-])NCc1ccccc1 [BENZNIDAZOLE] |  |  |  |  | 0.521 |  |
| NNC(=O)c1ccncc1 [ISONIAZID] | 0.5 (≈ 0.0686 µg/mL) |  | > 128 |  |  |  |
| CCCCCCCCCCCCCCCCOP(=O)([O-])OCC[N+](C)(C)C [MILTEFOSINE] |  |  |  |  |  | 0.142 |
| CO[C@H]1/C=C/O[C@@]2(C)Oc3c(C)c(O)c4c(O)c(c(/C=N/N5CCN(C)CC5)c(O)c4c3C2=O)NC(=O)/C(C)=C\C=C\[C@H](C)[C@H](O)[C@@H](C)[C@@H](O)[C@@H](C)[C@H](OC(C)=O)[C@@H]1C [RIFAMPIN] | 0.1 (≈ 0.0823 µg/mL) |  | 127 |  |  |  |
